Experimental data from different studies.
Compare with care: the assays were run in different laboratories.
Target: Ankyrin repeat and protein kinase domain-containing protein 1 (ANKK1, Homo sapiens, UniProt Q8NFD2)
Sequence (Q8NFD2 1-765, as in one of the studies): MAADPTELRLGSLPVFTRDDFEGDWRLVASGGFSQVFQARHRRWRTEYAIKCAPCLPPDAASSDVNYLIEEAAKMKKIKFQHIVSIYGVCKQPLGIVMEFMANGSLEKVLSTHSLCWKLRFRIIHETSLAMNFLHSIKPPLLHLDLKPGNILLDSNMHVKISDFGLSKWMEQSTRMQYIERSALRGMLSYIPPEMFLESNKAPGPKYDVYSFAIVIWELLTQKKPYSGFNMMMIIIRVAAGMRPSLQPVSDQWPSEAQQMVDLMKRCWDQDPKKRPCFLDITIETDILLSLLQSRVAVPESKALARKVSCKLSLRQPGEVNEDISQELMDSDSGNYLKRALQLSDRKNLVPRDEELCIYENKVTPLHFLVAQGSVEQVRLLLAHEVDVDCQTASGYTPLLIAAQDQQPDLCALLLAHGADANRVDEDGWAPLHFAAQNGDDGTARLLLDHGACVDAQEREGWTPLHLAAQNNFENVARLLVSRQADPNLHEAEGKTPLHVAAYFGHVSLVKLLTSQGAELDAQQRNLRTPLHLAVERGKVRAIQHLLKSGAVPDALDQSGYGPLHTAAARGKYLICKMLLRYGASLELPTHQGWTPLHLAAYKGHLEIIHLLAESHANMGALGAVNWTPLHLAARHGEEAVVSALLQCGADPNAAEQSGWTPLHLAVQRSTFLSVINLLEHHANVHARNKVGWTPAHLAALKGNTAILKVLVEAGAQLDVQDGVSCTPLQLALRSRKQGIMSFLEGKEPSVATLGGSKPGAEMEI

Structure (SMILES)	observed	method	concentration	remaining binding [%]
O=C(NCCCN1CCOCC1)c1ccc(Nc2nccc(-c3cc4ccccc4s3)n2)cc1	binding	competition with immobilised ligand	1 µM	71
Nc1ncc2c(n1)-c1c([nH]c3ccc(C#CC4CC4)cc13)CCCC2	binding	competition with immobilised ligand	1 µM	85
COc1ccnn2ncc(-c3ccnc(N(C)C)n3)c12	binding	–	1 µM	78
O=C(c1ccc(Nc2nccc(-c3cc4ccccc4s3)n2)cc1)N1CCC(N2CCCC2)CC1	binding	competition with immobilised ligand	1 µM	71
FC(F)(F)Oc1cccc(-c2cnc3ccc(-c4ccncc4)nn23)c1	cell-free assay	competition with immobilised ligand	5 µM	70
CN(CCCC(F)(F)F)c1nccc(-c2cnn3ncccc23)n1	binding	–	1 µM	95
O=C(c1ccc(Nc2ncc(Cl)c(-c3cc4ccccc4s3)n2)cc1)N1CCC(N2CCCC2)CC1	binding	competition with immobilised ligand	1 µM	62
CO[C@@H](C)c1c(Nc2ccc([C@@H](N(C)C(=O)C3CCS(=O)(=O)CC3)C(F)(F)F)cc2)cnc2cc(Cl)nn12	cell-free assay	competition with immobilised ligand	1 µM	100
CNC(=O)[C@@H]1CC[C@@H](n2c(-c3ccc4cnccc4c3)nc3ccc(C(=O)NCc4cccc(C(N)=O)c4)cc32)C1	binding	competition with immobilised ligand	1 µM	100
O=C(N1CCS(=O)(=O)CC1)N1C[C@H](c2ccc(OC(F)(F)F)cc2)C[C@H](c2nc(C3CC3)no2)C1	cell-free assay	competition with immobilised ligand	1 µM	100
Cc1cnn2ncc(-c3ccnc(N(C)C)n3)c2c1	binding	–	1 µM	100
O=c1nc(-c2ccccn2)sc2ccccc12	binding	competition with immobilised ligand	1 µM	100
O=C(NCC1CCOCC1)c1n[nH]cc1NC(=O)c1c(F)cccc1F	binding	competition with immobilised ligand	1 µM	66
C[C@H]1CCN(c2nccc(-c3cnn4ncccc34)n2)C1	binding	–	1 µM	83
CCC(=O)N[C@@H]1CC[C@H](C(=O)N(C)c2ccc(-c3nc4ccccc4o3)cc2)C1	cell-free assay	competition with immobilised ligand	1 µM	100
C=CC(=O)N1CCC(C(=O)NCC(=O)N2CCN(c3nc(-c4cnc(N)nc4C(F)F)nc(N4CCOCC4)n3)CC2)CC1	binding	competition with immobilised ligand	1 µM	100
C[C@@]1(Cc2ccc(C#N)cc2)C(=O)N(c2cc(Cl)cc(Cl)c2)c2ncc(C(=O)NC3(c4nc(C5CCC5)no4)CC3)n21	cell-free assay	competition with immobilised ligand	1 µM	100
F[C@@H]1CCN(c2nccc(-c3cnn4ncccc34)n2)C1	binding	–	1 µM	100
COc1cnc(Nc2cccc(S(N)(=O)=O)c2)nc1N1CCN(c2ccccc2)CC1	binding	competition with immobilised ligand	1 µM	97
CC1=C(C#N)C(c2ccc3c(c2)c(NC(=O)c2ccccc2C)nn3C)C(C#N)=C(C)N1	cell-free assay	competition with immobilised ligand	1 µM	92
